In ChEMBL document CHEMBL3120087, “3D QSAR studies based in silico screening of 4,5,6-triphenyl-1,2,3,4-tetrahydropyrimidine analogs for anti-inflammatory activity” (2014):
Each block holds one compound with its values, some of them ahead of it.

Key:
[1] = system: Rattus norvegicus; assay: Antiinflammatory activity in rat assessed as reduction of paw edema; format: functional
Outline: (§1)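 Albino rats of either sex (150–200 g), six per group, fasted 12 h with water only. […] Paw volume measured by plethysmometer immediately (initial) and then hourly to 4 h. Mean paw volume ± SEM reported with % inhibition of edema versus control.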

[2] = system: Rattus norvegicus; assay: Antiinflammatory activity in albino rat assessed as inhibition of carrageenan-induced paw edema at 20 mg/kg, po administered 1 hr prior to carrageenan challenge measured after 1 hr relative to vehicle-treated control; format: functional; outline: as §1
[3] = system: Rattus norvegicus; assay: Antiinflammatory activity in albino rat assessed as inhibition of carrageenan-induced paw edema at 20 mg/kg, po administered 1 hr prior to carrageenan challenge measured after 2 hrs relative to vehicle-treated control; format: functional; outline: as §1
[4] = system: Rattus norvegicus; assay: Antiinflammatory activity in albino rat assessed as inhibition of carrageenan-induced paw edema at 20 mg/kg, po administered 1 hr prior to carrageenan challenge measured after 3 hrs relative to vehicle-treated control; format: functional; outline: as §1
[5] = system: Rattus norvegicus; assay: Antiinflammatory activity in albino rat assessed as inhibition of carrageenan-induced paw edema at 20 mg/kg, po administered 1 hr prior to carrageenan challenge measured after 24 hrs relative to vehicle-treated control; format: functional
[6] = system: Rattus norvegicus; assay: Antiinflammatory activity in albino rat assessed as inhibition of carrageenan-induced paw edema at 20 mg/kg, po administered 1 hr prior to carrageenan challenge measured after 4 hrs relative to vehicle-treated control; format: functional; outline: as §1
[7] = biological target: T1, Prostaglandin G/H synthase 1 (Ovis aries) (UniProt P05979); assay: Inhibition of ovine COX1 using TMPD as substrate at 20 uM incubated for 5 mins prior to substrate addition measured after 5 mins by colorimetry
T1 sequence (whole entry): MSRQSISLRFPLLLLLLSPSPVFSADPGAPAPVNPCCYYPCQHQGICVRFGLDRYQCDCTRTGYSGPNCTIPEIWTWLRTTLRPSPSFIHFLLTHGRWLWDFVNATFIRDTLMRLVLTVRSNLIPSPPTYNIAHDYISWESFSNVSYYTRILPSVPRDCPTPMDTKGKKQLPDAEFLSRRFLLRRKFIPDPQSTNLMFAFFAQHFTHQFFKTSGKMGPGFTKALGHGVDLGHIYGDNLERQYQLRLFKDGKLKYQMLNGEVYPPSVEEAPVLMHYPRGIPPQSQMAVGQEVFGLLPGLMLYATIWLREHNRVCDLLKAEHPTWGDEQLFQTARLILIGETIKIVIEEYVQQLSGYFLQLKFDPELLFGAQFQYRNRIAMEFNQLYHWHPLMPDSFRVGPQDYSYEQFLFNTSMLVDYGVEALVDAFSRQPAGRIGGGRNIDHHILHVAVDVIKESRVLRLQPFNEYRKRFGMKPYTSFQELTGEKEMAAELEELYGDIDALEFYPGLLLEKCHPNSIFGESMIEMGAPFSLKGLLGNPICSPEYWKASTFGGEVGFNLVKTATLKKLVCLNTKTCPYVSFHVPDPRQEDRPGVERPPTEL
Outline: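 Colorimetric COX assay using peroxidase activity of ovine cyclooxygenase to oxidize TMPD. Assay mixture mixed and incubated at 25 °C for 5 min. Enzyme activity read as absorbance at 590 nm.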

SMILES: O=C(O)CC1=C(c2ccc(Cl)cc2)N=C(S)NC1c1ccccc1 (configuration not stated)
log(activity) [1]: 0.65

SMILES: N=C1NC(c2ccccc2)=C(CC(=O)O)C(c2ccccc2)N1 (configuration not stated)
log(activity) [1]: 0.64

SMILES: O=C(O)CC1=C(c2ccccc2)N=C(S)NC1c1cccnc1 (configuration not stated)
log(activity) [1]: 0.46

SMILES: Cc1ccc(C2=C(CC(=O)O)C(c3cccnc3)NC(S)=N2)cc1 (configuration not stated)
log(activity) [1]: 0.11

SMILES: COc1ccc(C2NC(=N)NC(c3ccc(Cl)cc3)=C2CC(=O)O)cc1 (configuration not stated)
log(activity) [1]: 0.92

SMILES: N=C1NC(c2ccc(Cl)cc2)=C(CC(=O)O)C(c2ccc(Cl)cc2)N1 (configuration not stated)
log(activity) [1]: 0.74

SMILES: Cc1ccc(C2=C(CC(=O)O)C(c3cccs3)NC(S)=N2)cc1 (configuration not stated)
log(activity) [1]: 0.28

SMILES: COc1ccc(C2NC(=N)NC(c3ccc(Cl)cc3)=C2c2ccc(S(C)(=O)=O)cc2)cc1 (configuration not stated)
inhibition in vivo at 20 mg/kg [2]: 30.2%
inhibition in vivo at 20 mg/kg [3]: 20.5%
inhibition in vivo at 20 mg/kg [4]: 43.6%
inhibition in vivo at 20 mg/kg [5]: 15.6%
inhibition in vivo at 20 mg/kg [6]: 28.6%

SMILES: O=C(O)CC1=C(c2ccc(Cl)cc2)N=C(S)NC1c1cccnc1 (configuration not stated)
log(activity) [1]: 0.35

SMILES: Cc1ccc(C2=C(CC(=O)O)C(c3ccc(Cl)cc3)NC(S)=N2)cc1 (configuration not stated)
log(activity) [1]: 0.72

SMILES: Cc1ccc(C2=C(CC(=O)O)C(c3ccco3)NC(S)=N2)cc1 (configuration not stated)
log(activity) [1]: 0.31

SMILES: COc1ccc(C2NC(S)=NC(c3ccc(Cl)cc3)=C2CC(=O)O)cc1 (configuration not stated)
log(activity) [1]: 1.02

SMILES: Cc1ccc(C2=C(CC(=O)O)C(c3ccc(Cl)cc3)NC(=N)N2)cc1 (configuration not stated)
log(activity) [1]: 0.68

inhibition [7]: 2.36%
SMILES: CN(C)c1ccc(C2NC(=O)NC(c3ccc(S(C)(=O)=O)cc3)=C2c2ccccc2)cc1 (configuration not stated)
inhibition in vivo at 20 mg/kg [2]: 46.9%
inhibition in vivo at 20 mg/kg [3]: 41.4%
inhibition in vivo at 20 mg/kg [4]: 26.9%
inhibition in vivo at 20 mg/kg [6]: 9.52%

SMILES: COc1ccc(C2NC(=S)NC(c3ccc(S(C)(=O)=O)cc3)=C2c2ccccc2)c(OC)c1 (configuration not stated)
inhibition in vivo at 20 mg/kg [2]: 15.3%
inhibition in vivo at 20 mg/kg [3]: 26.7%
inhibition in vivo at 20 mg/kg [4]: 10.2%

SMILES: N=C1NC(c2ccccc2)=C(CC(=O)O)C(c2ccco2)N1 (configuration not stated)
log(activity) [1]: 0.55

SMILES: COc1ccc(C2NC(=N)NC(c3ccccc3)=C2CC(=O)O)cc1 (configuration not stated)
log(activity) [1]: 0.82

SMILES: O=C(O)CC1=C(c2ccccc2)N=C(S)NC1c1ccc(Cl)cc1 (configuration not stated)
log(activity) [1]: 0.88

SMILES: Cc1ccc(C2=C(CC(=O)O)C(c3ccccc3)NC(S)=N2)cc1 (configuration not stated)
log(activity) [1]: 0.82

SMILES: O=C(O)CC1=C(c2ccc(Cl)cc2)N=C(S)NC1c1ccco1 (configuration not stated)
log(activity) [1]: 0.24

SMILES: N=C1NC(c2ccc(Cl)cc2)=C(CC(=O)O)C(c2ccco2)N1 (configuration not stated)
log(activity) [1]: 0.56

SMILES: COc1ccc(C2NC(=N)NC(c3ccc(S(C)(=O)=O)cc3)=C2c2ccccc2)cc1OC (configuration not stated)
inhibition in vivo at 20 mg/kg [2]: 24.8%
inhibition in vivo at 20 mg/kg [3]: 18.6%
inhibition in vivo at 20 mg/kg [4]: 37.1%
inhibition in vivo at 20 mg/kg [5]: 3.9%
inhibition in vivo at 20 mg/kg [6]: 11.3%

SMILES: COc1ccc(C2NC(S)=NC(c3ccc(C)cc3)=C2CC(=O)O)cc1 (configuration not stated)
log(activity) [1]: 0.96

SMILES: Cc1ccc(C2=C(CC(=O)O)C(c3cccnc3)NC(=N)N2)cc1 (configuration not stated)
log(activity) [1]: 0.58

SMILES: N=C1NC(c2ccccc2)=C(CC(=O)O)C(c2cccs2)N1 (configuration not stated)
log(activity) [1]: 0.51

SMILES: CS(=O)(=O)c1ccc(C2=C(c3ccccc3)C(c3ccccc3)NC(=S)N2)cc1 (configuration not stated)
inhibition in vivo at 20 mg/kg [2]: 46.9%
inhibition in vivo at 20 mg/kg [3]: 30.9%
inhibition in vivo at 20 mg/kg [4]: 43.1%
inhibition in vivo at 20 mg/kg [6]: 18.4%

SMILES: O=C(O)CC1=C(c2ccc(Cl)cc2)N=C(S)NC1c1cccs1 (configuration not stated)
log(activity) [1]: 0.54

SMILES: COc1ccc(C2NC(=N)NC(c3ccc(C)cc3)=C2CC(=O)O)cc1 (configuration not stated)
log(activity) [1]: 0.88

SMILES: CN(C)c1ccc(C2NC(=O)NC(c3ccc(Cl)cc3)=C2c2ccc(S(C)(=O)=O)cc2)cc1 (configuration not stated)
inhibition in vivo at 20 mg/kg [2]: 18%
inhibition in vivo at 20 mg/kg [3]: 27.6%
inhibition in vivo at 20 mg/kg [4]: 28.9%
inhibition in vivo at 20 mg/kg [6]: 16.1%

SMILES: Cc1ccc(-c2cc(C(F)(F)F)nn2-c2ccc(S(N)(=O)=O)cc2)cc1 [CELECOXIB]
inhibition in vivo at 20 mg/kg [2]: 48.2%
inhibition in vivo at 20 mg/kg [3]: 41.9%
inhibition in vivo at 20 mg/kg [4]: 32.5%
inhibition in vivo at 20 mg/kg [5]: 6.49%
inhibition in vivo at 20 mg/kg [6]: 17.9%

SMILES: N=C1NC(c2ccc(Cl)cc2)=C(CC(=O)O)C(c2cccs2)N1 (configuration not stated)
log(activity) [1]: 0.64

SMILES: O=C(O)CC1=C(c2ccccc2)N=C(S)NC1c1ccccc1 (configuration not stated)
log(activity) [1]: 0.52

SMILES: COc1ccc(OC)c(C2NC(=N)NC(c3ccc(S(C)(=O)=O)cc3)=C2c2ccccc2)c1 (configuration not stated)
inhibition in vivo at 20 mg/kg [2]: 25.2%
inhibition in vivo at 20 mg/kg [3]: 24.3%
inhibition in vivo at 20 mg/kg [4]: 20.3%
inhibition in vivo at 20 mg/kg [6]: 10.7%

SMILES: Cc1ccc(C2=C(CC(=O)O)C(c3ccco3)NC(=N)N2)cc1 (configuration not stated)
log(activity) [1]: 0.54

SMILES: Cc1ccc(C2=C(CC(=O)O)C(c3cccs3)NC(=N)N2)cc1 (configuration not stated)
log(activity) [1]: 0.64

SMILES: COc1ccc(OC)c(C2NC(=O)NC(c3ccc(Cl)cc3)=C2c2ccc(S(N)(=O)=O)cc2)c1 (configuration not stated)
inhibition in vivo at 20 mg/kg [2]: 18%
inhibition in vivo at 20 mg/kg [3]: 28.1%
inhibition in vivo at 20 mg/kg [4]: 24.4%
inhibition in vivo at 20 mg/kg [6]: 14.3%

SMILES: O=C(O)CC1=C(c2ccccc2)N=C(S)NC1c1cccs1 (configuration not stated)
log(activity) [1]: 0.64

SMILES: COc1ccc(C2NC(=O)NC(c3ccc(S(C)(=O)=O)cc3)=C2c2ccccc2)c(OC)c1 (configuration not stated)
inhibition in vivo at 20 mg/kg [2]: 21.6%
inhibition in vivo at 20 mg/kg [3]: 28.1%
inhibition in vivo at 20 mg/kg [4]: 39.1%

SMILES: N=C1NC(c2ccc(Cl)cc2)=C(CC(=O)O)C(c2ccccc2)N1 (configuration not stated)
log(activity) [1]: 0.78

SMILES: Cc1ccc(C2=C(CC(=O)O)C(c3ccccc3)NC(=N)N2)cc1 (configuration not stated)
log(activity) [1]: 0.82

SMILES: COc1ccc(OC)c(C2NC(=O)NC(c3ccc(S(C)(=O)=O)cc3)=C2c2ccccc2)c1 (configuration not stated)
inhibition in vivo at 20 mg/kg [2]: 35.6%
inhibition in vivo at 20 mg/kg [3]: 19.1%
inhibition in vivo at 20 mg/kg [4]: 24.4%
inhibition in vivo at 20 mg/kg [6]: 17.3%

SMILES: O=C(O)CC1=C(c2ccc(Cl)cc2)N=C(S)NC1c1ccc(Cl)cc1 (configuration not stated)
log(activity) [1]: 0.82

SMILES: COc1ccc(C2NC(S)=NC(c3ccccc3)=C2CC(=O)O)cc1 (configuration not stated)
log(activity) [1]: 0.92

SMILES: O=C(O)CC1=C(c2ccccc2)N=C(S)NC1c1ccco1 (configuration not stated)
log(activity) [1]: 0.57

SMILES: N=C1NC(c2ccc(Cl)cc2)=C(CC(=O)O)C(c2cccnc2)N1 (configuration not stated)
log(activity) [1]: 0.54

SMILES: N=C1NC(c2ccccc2)=C(CC(=O)O)C(c2ccc(Cl)cc2)N1 (configuration not stated)
log(activity) [1]: 0.64

SMILES: N=C1NC(c2ccccc2)=C(CC(=O)O)C(c2cccnc2)N1 (configuration not stated)
log(activity) [1]: 0.3
